Results taken from ChEMBL document CHEMBL4699443, “Position of lipidation influences anticancer activity of Smac analogs” (Bioorg Med Chem Lett, 2019).
pEC50: −log10 of the molar value. One block for each compound: values may come before it. Non-standard residues stand in square brackets, D forms with d. Residues, ends and D or L forms follow the SMILES beside them. *: point of attachment. Pro(cis-4-OPh) = O=C(O)[C@@H]1C[C@H](Oc2ccccc2)CN1; Bip = N[C@@H](Cc1ccc(-c2ccccc2)cc1)C(=O)O; Tle = CC(C)(C)[C@H](N)C(=O)O; X1 = CCCCCCCCCCCCCCCCCCSCCN*; NMeA = CN[C@@H](C)C(=O)O

How the values were obtained:
T47D = assay: Antiproliferative activity against human T47D cells assessed as growth inhibition after 48 hrs by PrestoBlue dye based fluorescence assay; assay type: functional, cell-based
HepG2 = assay: Antiproliferative activity against human HepG2 cells assessed as growth inhibition after 48 hrs by PrestoBlue dye based fluorescence assay; assay type: functional, cell-based; settings: HepG2, 48 h
[1] = Tmax in C57BL/6 mouse at 10 mg/kg, sc by LC-MS analysis; assay type: ADME, organism-based; settings: in vivo
Outline: (§1)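 Mice individually weighed, then given a single SC dose of 10 mg/kg. Blood taken by retro-orbital bleeding at set time points. Plasma levels measured by triple-quadrupole LC/MS; plasma half-life derived from these levels.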

[2] = Cmax in C57BL/6 mouse at 10 mg/kg, sc by LC-MS analysis; assay type: ADME, organism-based; set-up: route subcutaneous, dose 10 mg/kg; settings: in vivo; outline: as §1
[3] = Drug level in C57BL/6 mouse plasma at 10 mg/kg, sc after 30 mins by LC-MS analysis; assay type: ADME, organism-based; settings: in vivo, 0.5 h; outline: as §1
BT-474 = assay: Antiproliferative activity against human BT-474 cells assessed as growth inhibition after 48 hrs by PrestoBlue dye based fluorescence assay; assay type: functional, cell-based; settings: BT-474, 48 h
MDA-MB-361 [4] = assay: Antiproliferative activity against human MDA-MB-361 cells assessed as growth inhibition after 48 hrs by PrestoBlue dye based fluorescence assay; assay type: functional, cell-based; settings: MDA-MB-361, 48 h
KOPN-8 [5] = assay: Antiproliferative activity against human KOPN-8 cells assessed as growth inhibition after 48 hrs by PrestoBlue dye based fluorescence assay; assay type: functional, cell-based; settings: KOPN-8, 48 h
HL-60 = assay: Antiproliferative activity against human HL60 cells assessed as growth inhibition after 48 hrs by PrestoBlue dye based fluorescence assay; assay type: functional, cell-based; settings: HL-60, 48 h
THP-1 = assay: Antiproliferative activity against human THP1 cells assessed as growth inhibition after 48 hrs by PrestoBlue dye based fluorescence assay; assay type: functional, cell-based; settings: THP-1, 48 h
[6] = Antiproliferative activity against human M233 cells assessed as growth inhibition after 48 hrs by PrestoBlue dye based fluorescence assay; assay type: functional, cell-based; settings: M233, 48 h
[7] = Antiproliferative activity against human M263 cells assessed as growth inhibition after 48 hrs by PrestoBlue dye based fluorescence assay; assay type: functional, cell-based; settings: M263, 48 h
PC-3 = assay: Antiproliferative activity against human PC-3 cells assessed as growth inhibition after 48 hrs by PrestoBlue dye based fluorescence assay; assay type: functional, cell-based; settings: PC-3, 48 h
T84 = assay: Antiproliferative activity against human T84 cells assessed as growth inhibition after 48 hrs by PrestoBlue dye based fluorescence assay; assay type: functional, cell-based; settings: T84, 48 h
[8] = Antiproliferative activity against human UM-SCC-5 cells assessed as growth inhibition after 48 hrs by PrestoBlue dye based fluorescence assay; assay type: functional, cell-based; settings: UM-SCC-5, 48 h
[9] = Antiproliferative activity against human UM-SCC-12 cells assessed as growth inhibition after 48 hrs by PrestoBlue dye based fluorescence assay; assay type: functional, cell-based; settings: UM-SCC-12, 48 h
[10] = Antiproliferative activity against human UM-SCC-178 cells assessed as growth inhibition after 48 hrs by PrestoBlue dye based fluorescence assay; assay type: functional, cell-based; settings: UM-SCC-178, 48 h
KOPN-8 [11] = assay: Induction of apoptosis in human KOPN8 cells assessed as viable cells at 10 uM after 24 hrs by AnnexinV/PI-staining based flow cytometry; assay type: functional; settings: read-out: Activity
Outline: (§2)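 KOPN-8 cells treated with 1 or 10 μM compound, alone or as an equimolar two-compound mixture. Cultured for a time course, then stained with annexin V and propidium iodide. Read by flow cytometry; populations gated by annexin V/PI staining, including annexin V+/PI+ double positives.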

KOPN-8 [12] = assay: Induction of apoptosis in human KOPN8 cells assessed as early apoptotic cells at 10 uM after 24 hrs by AnnexinV/PI-staining based flow cytometry; assay type: functional; outline: as §2
KOPN-8 [13] = assay: Induction of apoptosis in human KOPN8 cells assessed as late apoptotic cells at 10 uM after 24 hrs by AnnexinV/PI-staining based flow cytometry; assay type: functional; outline: as §2
KOPN-8 [14] = assay: Induction of apoptosis in human KOPN8 cells assessed as necrotic cells at 10 uM after 24 hrs by AnnexinV/PI-staining based flow cytometry; assay type: functional; outline: as §2
KOPN-8 [15] = assay: Induction of apoptosis in human KOPN8 cells assessed as viable cells at 10 uM after 48 hrs by AnnexinV/PI-staining based flow cytometry; assay type: functional; settings: read-out: Activity; outline: as §2
KOPN-8 [16] = assay: Induction of apoptosis in human KOPN8 cells assessed as early apoptotic cells at 10 uM after 48 hrs by AnnexinV/PI-staining based flow cytometry; assay type: functional; outline: as §2
KOPN-8 [17] = assay: Induction of apoptosis in human KOPN8 cells assessed as late apoptotic cells at 10 uM after 48 hrs by AnnexinV/PI-staining based flow cytometry; assay type: functional; outline: as §2
KOPN-8 [18] = assay: Induction of apoptosis in human KOPN8 cells assessed as necrotic cells at 10 uM after 48 hrs by AnnexinV/PI-staining based flow cytometry; assay type: functional; outline: as §2
KOPN-8 [19] = assay: Induction of apoptosis in human KOPN8 cells assessed as viable cells at 10 uM after 72 hrs by AnnexinV/PI-staining based flow cytometry; assay type: functional; settings: read-out: Activity; outline: as §2
KOPN-8 [20] = assay: Induction of apoptosis in human KOPN8 cells assessed as early apoptotic cells at 10 uM after 72 hrs by AnnexinV/PI-staining based flow cytometry; assay type: functional; outline: as §2
KOPN-8 [21] = assay: Induction of apoptosis in human KOPN8 cells assessed as late apoptotic cells at 10 uM after 72 hrs by AnnexinV/PI-staining based flow cytometry; assay type: functional; outline: as §2
KOPN-8 [22] = assay: Induction of apoptosis in human KOPN8 cells assessed as necrotic cells at 10 uM after 72 hrs by AnnexinV/PI-staining based flow cytometry; assay type: functional; outline: as §2
KOPN-8 [23] = assay: Induction of apoptosis in human KOPN8 cells assessed as viable cells at 10 uM after 168 hrs by AnnexinV/PI-staining based flow cytometry; assay type: functional; settings: read-out: Activity; outline: as §2
KOPN-8 [24] = assay: Induction of apoptosis in human KOPN8 cells assessed as early apoptotic cells at 10 uM after 168 hrs by AnnexinV/PI-staining based flow cytometry; assay type: functional; outline: as §2
KOPN-8 [25] = assay: Induction of apoptosis in human KOPN8 cells assessed as late apoptotic cells at 10 uM after 168 hrs by AnnexinV/PI-staining based flow cytometry; assay type: functional; outline: as §2
KOPN-8 [26] = assay: Induction of apoptosis in human KOPN8 cells assessed as necrotic cells at 10 uM after 168 hrs by AnnexinV/PI-staining based flow cytometry; assay type: functional; outline: as §2
KOPN-8 [27] = assay: Induction of apoptosis in human KOPN8 cells assessed as increase in caspase 9 activity at 0.1 to 50 uM after 24 hrs by Caspase-glo reagent based microplate reader analysis relative to control; assay type: functional; settings: dose microM 0.1-50
MDA-MB-361 [28] = assay: Antitumor activity against sc dosed human MDA-MB-361 cells xenografted in BALB mouse administered up to 12 days by caliper analysis; assay type: functional, organism-based; settings: dose mg/kg 10-20, time 12.0 day
Outline: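 Tumor-bearing mice, subcutaneous engraftment model; compound given SC at 10 or 20 mg/kg in 2% Cremophor EL, 2×5 injections (10 doses total). Read-out is tumor growth delay in days, taken at a tumor volume of 500 mm3.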

HCC1954 = assay: Antiproliferative activity against human HCC1954 cells assessed as growth inhibition after 48 hrs by PrestoBlue dye based fluorescence assay; assay type: functional, cell-based; settings: HCC1954, 48 h
VCaP = assay: Antiproliferative activity against human VCap cells assessed as growth inhibition after 48 hrs by PrestoBlue dye based fluorescence assay; assay type: functional, cell-based

- pEC50 (T47D): 5.05
- pEC50 (HepG2): 5.27
SMILES: CCCCCCCCCCCCCCCc1cccc(O[C@H]2C[C@@H](C(=O)NCC(c3ccccc3)c3ccccc3)N(C(=O)[C@@H](NC(=O)[C@H](C)NC)C(C)(C)C)C2)c1

- Tmax [1]: 15.5 h
- Cmax [2]: 3.9708 µM
- Cp [3]: 1.9854 µM
SMILES: CCCCCCCCCCCCCCCc1cccc(O[C@H]2C[C@@H](C(=O)NC(c3ccccc3)c3ccccc3)N(C(=O)[C@@H](NC(=O)[C@H](C)NC)C(C)(C)C)C2)c1

- pEC50 (BT-474): 6.49
- pEC50 (MDA-MB-361 [4]): 5.77
- pEC50 (HL-60): 5.70
- pEC50 (THP-1): 5.06
- pEC50 (PC-3): 5.66
- Tmax [1]: 16 h
- Cmax [2]: 15.1265 µM
- Cp [3]: 7.5633 µM
SMILES: CCCCCCCCCCCCCCCCCCSCCNC(=O)[C@H](Cc1ccc(-c2ccccc2)cc1)NC(=O)[C@@H]1C[C@H](Oc2ccccc2)CN1C(=O)[C@@H](NC(=O)[C@H](C)NC)C(C)(C)C (H-[NMeA][Tle][Pro(cis-4-OPh)][Bip]-X1)
- pEC50 (KOPN-8 [5]): 6.00
- pEC50 [6]: 5.02
- pEC50 [7]: 5.54
- pEC50 (T84): 5.70
- pEC50 [8]: 6.02
- pEC50 [9]: 5.96
- pEC50 [10]: 5.57
- viability at 10 µM (KOPN-8 [11]): 71%
- Activity (KOPN-8 [12]): 1.67%
- Activity (KOPN-8 [13]): 20.3%
- Activity (KOPN-8 [14]): 7.06%
- viability at 10 µM (KOPN-8 [15]): 79.3%
- Activity (KOPN-8 [16]): 0.94%
- Activity (KOPN-8 [17]): 17.8%
- Activity (KOPN-8 [18]): 1.97%
- viability at 10 µM (KOPN-8 [19]): 74.9%
- Activity (KOPN-8 [20]): 1.27%
- Activity (KOPN-8 [21]): 22.4%
- Activity (KOPN-8 [22]): 1.41%
- viability at 10 µM (KOPN-8 [23]): 87.6%
- Activity (KOPN-8 [24]): 1.81%
- Activity (KOPN-8 [25]): 9.97%
- Activity (KOPN-8 [26]): 0.63%
- fold change (FC) (KOPN-8 [27]): 1.5
- Activity (MDA-MB-361 [28]): Dose-dependent effect

- pEC50 (HCC1954): 4.76
- pEC50 (VCaP): 5.05
SMILES: CCCCCCCCCCCCCCCCS[C@H]1C[C@@H](C(=O)NCC(c2ccccc2)c2ccccc2)N(C(=O)[C@@H](NC(=O)[C@H](C)NC)C(C)(C)C)C1
